Legend:
Format in all cases: functional
[1] = organism: Oryctolagus cuniculus; assay: Compound measured for hyperpolarization of smooth muscle cells of the rabbit main pulmonary artery at concentration 100 uM.
Outline: (§1)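 Rabbit main pulmonary artery strips; intracellular glass microelectrode recording of smooth muscle membrane potential after 60 min equilibration. Baseline taken as potential reached with 1 µM noradrenaline. Bath medium exchanged for solutions of increasing compound concentration. At least four cells measured per concentration. Value is hyperpolarization (ΔmV) at the stated concentration, averaged over two preparations.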

[2] = organism: Sus scrofa; assay: Relaxing effect determined by measuring inhibition of acetylcholine-induced contractions in pig coronary arteries.
Outline: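 Pig coronary artery rings from slaughterhouse hearts, resting tension 2 g, isometric force recording. Control acetylcholine contraction repeated every 45 min for three or four cycles, with the last cycle as predrug value. Rising compound concentrations added 30 min before agonist; a solvent ring served as time control.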

[3] = organism: Oryctolagus cuniculus; assay: Compound measured for hyperpolarization of smooth muscle cells of the rabbit main pulmonary artery at concentration 1 uM.; outline: as §1
[4] = organism: Oryctolagus cuniculus; assay: Drug concentration required to induce half maximal hyperpolarization in rabbit main pulmonary arteries
Outline: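 Rabbit main pulmonary artery strips, 60 min equilibration, predepolarized with 1 µM noradrenaline. Membrane potential recorded intracellularly with glass microelectrodes in at least four cells per concentration while compound concentration was raised by bath exchange. EC50 is the concentration giving half-maximal hyperpolarization, taken from concentration/response curves.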

[5] = organism: Oryctolagus cuniculus; assay: Compound measured for hyperpolarization of smooth muscle cells of the rabbit main pulmonary artery at concentration 0.1 uM.; outline: as §1
[6] = organism: Oryctolagus cuniculus; assay: Relaxing effect by measuring inhibition of noradrenaline-induced contractions in rabbit main pulmonary arteries
Outline: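 Rabbit pulmonary artery rings 5 mm wide, resting tension 2 g, equilibrated 60–90 min, isometric force recording. Rings contracted with 0.7-1 µM noradrenaline (about 80% of maximal response). Once force was stable, compound added cumulatively in 0.5 log increments. IC50 (50% inhibition) determined graphically for each experiment and reported as geometric mean with 95% confidence limits.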

[7] = organism: Oryctolagus cuniculus; assay: Compound measured for hyperpolarization of smooth muscle cells of the rabbit main pulmonary artery at concentration 10 uM.; outline: as §1
[8] = organism: Oryctolagus cuniculus; assay: Compound measured for hyperpolarization of smooth muscle cells of the rabbit main pulmonary artery at concentration 4 uM.; details: in the assay text read “10 uM” for “4 uM”; outline: as §1
[9] = organism: Oryctolagus cuniculus; assay: Compound measured for hyperpolarization of smooth muscle cells of the rabbit main pulmonary artery at concentration 3 uM.; outline: as §1

Compound	IC50 [2] [nM]	Delta mV [1]	further results
C[C@H]1[C@H](n2ccccc2=O)c2cc(C#N)ccc2OC1(C)C	> 100000	–	Delta mV [3]: 10
CC1(C)Oc2ccc(C#N)cc2[C@@H](Oc2ccc(=O)[nH]n2)[C@]1(C)O	6	–	EC50 [4]: 3 nM; Delta mV [5]: 29; IC50 [6]: 2 nM
CC1(C)Oc2ccc(C#N)cc2[C@H](Oc2ccc(=O)[nH]n2)[C@@]1(C)O	–	20	–
CC1(C)Oc2ccc(C#N)cc2[C@]2(n3ccccc3=O)O[C@]12C	> 100000	10	–
CC1(C)Oc2ccc([N+](=O)[O-])cc2[C@@H](n2ccccc2=O)[C@]1(C)O	20000	–	Delta mV [7]: 22
CC1(C)Oc2ccc(C#N)cc2[C@@H](Oc2ccnc(O)c2)[C@]1(C)O	4	–	Delta mV [5]: 35
CC1(C)Oc2ccc(C#N)cc2[C@@H](Nn2ccccc2=O)[C@]1(C)O	> 100000	12	–
CCOC[C@]1(O)[C@H](Oc2ccc(=O)[nH]n2)c2cc(C#N)ccc2OC1(C)C	50000	12	–
CC1(C)Oc2ccc(C#N)cc2[C@@H](OC2=CC(=O)CC2)[C@]1(C)O	20	–	Delta mV [3]: 25
CC1(C)Oc2ccc([N+](=O)[O-])cc2[C@@H](Oc2ccc(=O)[nH]n2)[C@]1(C)O	20	–	Delta mV [5]: 24
CC1(C)Oc2ccc(C#N)cc2[C@@H](n2ccccc2=O)[C@@H]1O	–	–	EC50 [4]: 105 nM; IC50 [6]: 174 nM; Delta mV [3]: 34
Cn1nc(O[C@@H]2c3cc(C#N)ccc3OC(C)(C)[C@@]2(C)O)ccc1=O	30	–	Delta mV [5]: 24
CC1(C)Oc2ccc(C#N)cc2[C@@H](Oc2ccc(=O)[nH]n2)[C@@]1(O)COCc1ccccc1	> 100000	16	–
C[C@]1(O)[C@H](Oc2ccc(=O)[nH]n2)c2cc(C#N)ccc2OC12CCCCC2	80000	26	–
Cn1nc(N[C@@H]2c3cc(C#N)ccc3OC(C)(C)[C@@]2(C)O)ccc1=O	20	–	Delta mV [5]: 34
CC1=C(n2ccccc2=O)c2cc(C#N)ccc2OC1(C)C	5000	29	–
Cn1nc(O[C@@H]2c3cc(C#N)ccc3OC(C)(C)[C@H]2O)ccc1=O	50	–	EC50 [4]: 11 nM; Delta mV [5]: 29; IC50 [6]: 26 nM
CC1=C(N2CCCC2=O)c2cc(C#N)ccc2OC1(C)C	> 100000	29	–
CC1(C)C=C(n2ccccc2=O)c2cc(C#N)ccc2O1 [BIMAKALIM]	50	–	EC50 [4]: 27 nM; Delta mV [5]: 23; IC50 [6]: 57 nM
CC1(C)Oc2ccc(C#N)cc2C(N2CCCC2=O)C1O (stereo unspecified) [CROMAKALIM]	700	–	EC50 [4]: 263 nM; Delta mV [9]: 28; IC50 [6]: 420 nM

Second part, led by results:

IC50 [2] [nM]	Compound	Delta mV [1]	further results
> 100000	CC1(C)Oc2ccc(C#N)cc2[C@@H](n2ccccc2=O)[C@]1(C)O	19	–
> 100000	CC1(C)Oc2ccc(C#N)cc2[C@@H](Oc2ccc(=O)[nH]n2)[C@@]1(O)Cc1ccccc1	6	–
> 100000	CC1(C)Oc2ccc(C#N)cc2[C@@H](On2ccccc2=O)[C@]1(C)O	21	–
6000	CC1(C)Oc2ccc(C#N)cc2[C@@H](Oc2ccccn2)[C@]1(C)O	25	–
40000	CC1(C)Oc2ccc(C#N)cc2[C@@H](n2nc(N)ccc2=O)[C@]1(C)O	13	–
20000	C[C@]1(O)[C@H](n2ccccc2=O)c2cc(C#N)ccc2OC12CCCCC2	3	–
4000	CC1(C)Oc2ccc(C#N)cc2[C@@H](N2CCCC2=O)[C@]1(C)O	–	Delta mV [8]: 23
7	CCn1nc(O[C@@H]2c3cc(C#N)ccc3OC(C)(C)[C@@]2(C)O)ccc1=O	–	Delta mV [5]: 22
700	CC1(C)Oc2ccc(C#N)cc2[C@@H](Oc2ccc(=O)[nH]n2)[C@@]1(O)CO	–	Delta mV [9]: 32
